Data set [1] has as its system Mus musculus. The experiment in a line: Hypotensive effect in anesthetized wild type mouse assessed as total time duration of hypotensive effect at 1.4 uM/Kg, iv administered via right jugular vein measured for 60 mins. The format is functional. The note with it: 1 h. Summed up: (§1)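 Anesthetized mice received peptide at 1.4 μM kg−1 body weight, or equal-volume saline, by injection into the right jugular vein (n = 3). HR, MABP, SBP and DBP were recorded from blood pressure traces and reported as mean ± S.E.M.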

A short description of data set [2]: Stability in human plasma assessed as half life at 1 mM measured for 24 hrs by LC-MS analysis. It counts as ADME, cell-free. Summed up: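 Plasma (20 μL, human or murine) prewarmed to 37 °C, then 5 μL of 1 mM peptide added and incubated at 37 °C. Samples quenched at 1, 3, 6 and 24 h with 6 M GuHCl/80% ACN and Dans-YVG internal standard, centrifuged, solid-phase extracted and analyzed by LC-MS. Peptide/standard peak-area ratio normalized to 0 h; triplicates.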

Data set [3] addresses T1, Apelin receptor (Homo sapiens, UniProt P35414).
T1 sequence (P35414 whole entry): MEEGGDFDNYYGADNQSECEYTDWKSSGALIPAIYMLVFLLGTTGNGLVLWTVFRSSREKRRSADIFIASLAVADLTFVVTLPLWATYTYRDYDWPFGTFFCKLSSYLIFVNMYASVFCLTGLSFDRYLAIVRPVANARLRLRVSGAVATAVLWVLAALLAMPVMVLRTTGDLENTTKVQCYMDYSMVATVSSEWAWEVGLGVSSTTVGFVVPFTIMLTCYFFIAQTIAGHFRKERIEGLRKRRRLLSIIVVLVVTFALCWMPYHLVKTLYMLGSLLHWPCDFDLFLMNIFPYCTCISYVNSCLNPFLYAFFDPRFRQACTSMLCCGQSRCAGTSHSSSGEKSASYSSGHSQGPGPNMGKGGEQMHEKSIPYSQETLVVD
Briefly: Activation of recombinant human APJ receptor expressed in rat Chem-5 cells assessed as increase in Ca2+ mobilization by FLIPR Calcium 6-QF fluorescent dye based assay. It counts as cell-based. Summed up:
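Frozen Chem-5 cells stably expressing human APJ, thawed per supplier protocol, loaded 1 h with Calcium 6-QF dye in HBSS/20 mM HEPES/0.2% DMSO/2.5 mM probenecid, pH 7.6. Cells washed three times and rested 10 min, then read on FLIPR. Agonist response taken as maximum fluorescence change over baseline. pEC50 from four-parameter logistic fit; triplicates.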
Background: Calcium flux is commonly read through the fluorescence of an indicator in the cells.

Data set [4] concerns the target Neprilysin (NEP) (Homo sapiens, UniProt P08473). The experiment in a line: Proteolytic stability assessed as recombinant human NEP-mediated compound degradation by measuring half life incubated for 24 hrs by LC-MS analysis. It counts as ADME. The note with it: recombinant human neprilysin (NEP).
Data set [5] concerns Mus musculus. Briefly: Hypotensive effect in anesthetized wild type mouse assessed as change in mean arterial blood pressure at 1.4 uM/Kg, iv administered via right jugular vein measured for 60 mins. It counts as functional. As to conditions: 1 h. Summed up:
as §1

For data set [6], the target named is T2, Apelin receptor (Rattus norvegicus, UniProt Q9JHG3).
T2 sequence (Q9JHG3 whole entry): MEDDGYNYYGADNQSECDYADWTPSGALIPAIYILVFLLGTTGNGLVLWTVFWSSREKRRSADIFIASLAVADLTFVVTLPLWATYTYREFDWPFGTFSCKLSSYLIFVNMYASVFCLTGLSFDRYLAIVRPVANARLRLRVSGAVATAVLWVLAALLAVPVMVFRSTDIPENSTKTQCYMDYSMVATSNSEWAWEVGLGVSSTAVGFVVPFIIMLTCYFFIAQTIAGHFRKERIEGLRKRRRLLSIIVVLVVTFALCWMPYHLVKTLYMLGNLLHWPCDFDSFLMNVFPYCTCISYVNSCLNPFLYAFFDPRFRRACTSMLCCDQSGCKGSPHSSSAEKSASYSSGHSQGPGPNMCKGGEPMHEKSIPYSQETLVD
Briefly: Displacement of [125I]-pyr-1-apelin-13 from EGFP tagged rat apelin receptor expressed in CHO cell membrane incubated for 3 hrs by gamma counter analysis. The format is cell membranes. In a few lines: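 Crude membranes (1 μg/assay) from CHO cells stably expressing wild-type rat APJ-EGFP, incubated 3 h at 20 °C with 0.2 nM [125I]-pyr-1-apelin-13 (Lys8 Bolton–Hunter monoiodinated) and competitor at various concentrations. Binding buffer: 50 mM HEPES, 5 mM MgCl2, 1% BSA, pH 7.5. Quenched with cold buffer, GF/C filtered and washed, gamma counted; triplicates.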
Background: Displacement assays read how much labelled ligand stays bound in the presence of the test substance.

Non-standard residues stand in square brackets, D forms with d. Residues, ends and D or L forms follow the SMILES beside them. Phe(4-Br) = N[C@@H](Cc1ccc(Br)cc1)C(=O)O; Cha = N[C@@H](CC1CCCCC1)C(=O)O; Nle = CCCC[C@H](N)C(=O)O; Aib = CC(C)(N)C(=O)O

Chain of Neprilysin (NEP) (P08473 whole entry): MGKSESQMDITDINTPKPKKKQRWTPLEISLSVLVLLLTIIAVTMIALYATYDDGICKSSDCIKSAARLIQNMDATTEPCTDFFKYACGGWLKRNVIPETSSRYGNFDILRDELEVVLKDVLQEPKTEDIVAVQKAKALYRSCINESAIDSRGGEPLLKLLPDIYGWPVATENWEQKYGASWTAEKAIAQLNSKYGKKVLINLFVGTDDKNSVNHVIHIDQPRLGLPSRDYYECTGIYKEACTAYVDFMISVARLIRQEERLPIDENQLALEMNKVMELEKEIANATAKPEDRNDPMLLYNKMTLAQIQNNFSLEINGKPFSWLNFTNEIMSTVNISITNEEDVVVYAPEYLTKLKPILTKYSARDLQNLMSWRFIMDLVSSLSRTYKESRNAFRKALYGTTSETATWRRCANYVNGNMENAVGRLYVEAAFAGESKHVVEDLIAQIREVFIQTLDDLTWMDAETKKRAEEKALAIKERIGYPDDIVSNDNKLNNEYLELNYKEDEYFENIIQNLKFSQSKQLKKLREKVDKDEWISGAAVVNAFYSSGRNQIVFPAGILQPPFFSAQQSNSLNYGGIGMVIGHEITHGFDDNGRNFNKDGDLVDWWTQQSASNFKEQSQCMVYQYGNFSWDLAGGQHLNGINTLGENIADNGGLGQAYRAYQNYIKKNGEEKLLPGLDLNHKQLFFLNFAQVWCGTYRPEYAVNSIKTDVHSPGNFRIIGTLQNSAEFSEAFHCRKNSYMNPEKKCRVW

On to `CCCC[C@H](NC(=O)[C@@H]1CCCN1C(=O)CNC(=O)[C@H](CCCCN)NC(=O)[C@H](Cc1c[nH]cn1)NC(=O)[C@H](CO)NC(=O)[C@H](CC(C)C)N(C)C(=O)[C@H](CCCNC(=N)N)NC(=O)[C@@H]1CCCN1C(=O)[C@H](CCCNC(=N)N)NC(=O)[C@@H]1CCC(=O)N1)C(=O)NC(C)(C)C(=O)N[C@@H](Cc1ccc(Br)cc1)C(=O)O`, for which the Time in data set [1] was 26 min. The half-life – broadly, how long it takes for the measured level to halve – at 1000 µM in data set [2] is 3.54 h. In data set [3], the EC50 – broadly, the concentration that produces a half-maximal response – is 6.76 nM. Moreover, the half-life in data set [4] was 40.3 h. Besides, the Activity in data set [5] was 9.52 mmHg.
For `CCCC[C@H](NC(=O)[C@@H]1CCCN1C(=O)CNC(=O)[C@H](CCCCN)NC(=O)[C@H](Cc1c[nH]cn1)NC(=O)[C@H](CO)NC(=O)[C@H](CC(C)C)NC(=O)[C@H](CCCNC(=N)N)NC(=O)[C@@H]1CCCN1C(=O)[C@H](CCCNC(=N)N)NC(=O)[C@@H]1CCC(=O)N1)C(=O)NC(C)(C)C(=O)N[C@@H](Cc1ccc(Br)cc1)C(=O)O`, in that order: 60 min, 0.81 h, 4.27 nM, 10.3 h and 23.88 mmHg.
`CCCC[C@H](NC(=O)[C@@H]1CCCN1C(=O)CNC(=O)[C@H](CCCCN)NC(=O)[C@H](Cc1c[nH]cn1)NC(=O)[C@H](CO)NC(=O)[C@H](CC(C)C)NC(=O)[C@H](CCCCNC(=N)N)NC(=O)[C@@H]1CCCN1C(=O)[C@H](CCCNC(=N)N)NC(=O)[C@@H]1CCC(=O)N1)C(=O)NC(C)(C)C(=O)N[C@@H](Cc1ccc(Br)cc1)C(=O)O`: the Time in data set [1] was determined as 60 min. In data set [2], the half-life at 1000 µM is 1.31 h. Also, in data set [3], the EC50 is 2.19 nM. In addition, the half-life in data set [4] was 19 h. In addition, the Activity in data set [5] is listed as 26.44 mmHg. Also, in data set [6], the Ki (usually a measure of affinity in units of concentration, obtained from inhibition or displacement) was 0.676 nM.
For `CCCC[C@H](NC(=O)[C@@H]1CCCN1C(=O)CNC(=O)[C@H](CCCCN)NC(=O)[C@H](Cc1c[nH]cn1)NC(=O)[C@H](CO)NC(=O)[C@H](CC1CCCCC1)NC(=O)[C@H](CCCCNC(=N)N)NC(=O)[C@@H]1CCCN1C(=O)[C@H](CCCNC(=N)N)NC(=O)[C@@H]1CCC(=O)N1)C(=O)NC(C)(C)C(=O)N[C@@H](Cc1ccc(Br)cc1)C(=O)O`, the Time in data set [1] came to 57 min. Further, the half-life at 1000 µM in data set [2] is 2.58 h. For the same compound, the 50% effective concentration (EC50) in data set [3] is 3.72 nM. Further, in data set [4], the half-life is 21.9 h. Moreover, the Activity in data set [5] turned out to be 15.33 mmHg. The same compound had a Ki in data set [6] of 0.372 nM.
Regarding `CCCC[C@H](NC(=O)[C@@H]1CCCN1C(=O)CNC(=O)[C@H](CCCCN)NC(=O)[C@H](Cc1c[nH]cn1)NC(=O)[C@H](CO)NC(=O)[C@H](CC1CCCCC1)NC(=O)[C@H](CCCNC(=N)N)NC(=O)[C@@H]1CCCN1C(=O)[C@H](CCCNC(=N)N)NC(=O)[C@@H]1CCC(=O)N1)C(=O)NC(C)(C)C(=O)N[C@@H](Cc1ccc(Br)cc1)C(=O)O`, in data set [1], the Time is listed as 15 min. Besides, the half-life at 1000 µM in data set [2] was 1.77 h. In data set [3], the EC50 is 2.4 nM. Further, in data set [4], the half-life is 22.1 h. In addition, the Activity in data set [5] is 0.23 mmHg. For the same compound, the affinity in data set [6], expressed as Ki, was 0.575 nM.
On to `CCCC[C@H](NC(=O)[C@@H]1CCCN1C(=O)CNC(=O)[C@H](CCCCN)NC(=O)[C@H](Cc1c[nH]cn1)NC(=O)[C@H](CO)NC(=O)[C@H](CC1CCCCC1)NC(=O)[C@H](CCCNC(=N)N)NC(=O)[C@@H]1CCCN1C(=O)[C@H](CCCNC(=N)N)NC(=O)[C@H](CCC(N)=O)NC(=O)[C@H](CCCNC(=N)N)NC(=O)[C@H](CCCNC(=N)N)NC(=O)[C@H](Cc1ccccc1)NC(=O)[C@@H](N)CCCCN)C(=O)NC(C)(C)C(=O)N[C@@H](Cc1ccc(Br)cc1)C(=O)O` (H-KFRRQRPR[Cha]SHKGP[Nle][Aib][Phe(4-Br)]-OH), for which, in data set [1], the Time is 60 min. Besides, in data set [2], the half-life at 1000 µM was 4.34 h. Moreover, the EC50 in data set [3] is 3.8 nM. Besides, the half-life in data set [4] is 47 h. In addition, the Activity in data set [5] is listed as 19.72 mmHg. Moreover, the affinity in data set [6] corresponds to a Ki of 1.58 nM.

(Values after ChEMBL document CHEMBL5233202, “Metabolically stable apelin-analogues, incorporating cyclohexylalanine and homoarginine, as potent apelin receptor activators” (RSC Med Chem, 2021).)
